Laboratory results published in ChEMBL document CHEMBL1121584, “Soft drugs. 3. A new class of anticholinergic agents” (J Med Chem, 1980).

Columns and labels:
Format in all cases: functional
[1] = species on record: Felis catus; assay: acetylcholine antagonist effect of compound on cat blood pressure at concentration 5.7*10e-8 in 3 min
How it was run: (§1)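 Adult cats under ip α-chloralose (80 mg/kg) plus pentobarbitone (6 mg/kg), bilaterally vagotomized and artificially respired. Carotid blood pressure was recorded. An iv acetylcholine dose giving 70–80% of maximal vasodepressor response was used. After iv test drug, acetylcholine responses were checked at 1 min and then every 2–3 min and expressed as % of control. Doses were given in mol/kg, escalating after recovery.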

[2] = species on record: Felis catus; assay: acetylcholine antagonist effect of compound on cat blood pressure at concentration 5.7*10e-7 in 6 min; how it was run: as §1
[3] = species on record: Felis catus; assay: acetylcholine antagonist effect of compound on cat blood pressure at concentration 5.7*10e-7 in 4 min; how it was run: as §1
[4] = species on record: Felis catus; assay: acetylcholine antagonist effect of compound on cat blood pressure at concentration 5.7*10e-7 in 25 min; how it was run: as §1
[5] = test system: Felis catus; assay: acetylcholine antagonist effect of compound on cat blood pressure at concentration 5.7*10e-8 mol/kg in 1 min; how it was run: as §1
[6] = species on record: Felis catus; assay: acetylcholine antagonist effect of compound on cat blood pressure at concentration 5.7*10e-8 in 5 min
How it was run: (§2)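 Adult cats anesthetized ip with α-chloralose (80 mg/kg) plus sodium pentobarbitone (6 mg/kg), bilaterally vagotomized, artificially respired. Carotid arterial pressure recorded. Drugs given iv via brachial vein. Acetylcholine dose giving 70-80% of maximal vasodepressor response used throughout. Test drug injected, acetylcholine response checked 1 min later, then every ~2-3 min. Value is % of control vasodepressor response to acetylcholine.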

[7] = species on record: Felis catus; assay: acetylcholine antagonist effect of compound on cat blood pressure at concentration 5.7*10e-8 in 4 min; how it was run: as §2
[8] = species on record: Felis catus; assay: acetylcholine antagonist effect of compound on cat blood pressure at concentration 5.7*10e-8 in 9 min; how it was run: as §2
[9] = species on record: Felis catus; assay: acetylcholine antagonist effect of compound on cat blood pressure at concentration 5.7*10e-7 in 29 min; how it was run: as §1
[10] = species on record: Felis catus; assay: acetylcholine antagonist effect of compound on cat blood pressure at concentration 5.7*10e-7 in 21 min; how it was run: as §1
[11] = species on record: Felis catus; assay: acetylcholine antagonist effect of compound on cat blood pressure at concentration 5.7*10e-7 in 10 min; how it was run: as §1
[12] = species on record: Felis catus; assay: acetylcholine antagonist effect of compound on cat blood pressure at concentration 5.7*10e-7 in 1 min; how it was run: as §1
[13] = species on record: Felis catus; assay: acetylcholine antagonist effect of compound on cat blood pressure at concentration 5.7*10e-7 in 13 min; how it was run: as §1
[14] = species on record: Felis catus; assay: acetylcholine antagonist effect of compound on cat blood pressure at concentration 5.7*10e-7 in 17 min; how it was run: as §1

Compound: C[N+]1(COC(=O)C(c2ccccc2)C2CCCC2)CCOCC1.[Cl-] (centres undefined)
- Response [1]: 45%
- Response [2]: 0%
- Response [3]: 0%
- Response [4]: 82%
- Response [5]: 0%
- Response [6]: 90%
- Response [7]: 82%
- Response [8]: 100%
- Response [9]: 100%
- Response [10]: 73%
- Response [11]: 23%
- Response [12]: 0%
- Response [13]: 50%
- Response [14]: 59%
